Test results reported in ChEMBL document CHEMBL1764963, “In vitro and QSAR studies of cucurbitacins on HepG2 and HSC-T6 liver cell lines” (Bioorg Med Chem, 2011).
The source made the active and inactive calls. The calls are words filed in the database; no cut-off is given here.

Experiments:
HepG2 [1] = test: Ratio of IC50 to EC50 for hepatoprotective activity in human HepG2 cells; assay type: functional
HeLa = test: Cytotoxicity against human HeLa cells after 24 hrs by MTT assay; assay type: functional, cell-based
[2] = Ratio of IC50 to EC50 for antiproliferative activity in rat HSC-T6 cells; assay type: functional
HepG2 [3] = test: Ratio of IC50 for human HepG2 cells to IC50 for human HeLa cells
In short: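 Both lines (HepG2 grown 10 days, HeLa 7 days, in EMEM/10% FBS) seeded 24 h in 2% FBS at 30,000 and 15,000 cells/ml. Five-fold serial dilutions over 5 wells for 24 h. Viability by MTT at 570 nm versus cell-free and untreated controls. IC50 derived from log IC50. Ratio taken of the two IC50 values.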

HepG2 [4] = test: Hepatoprotective activity in human HepG2 cells assessed as inhibition of CCl4-induced toxicity after 24 hrs by MTT assay; assay type: functional, cell-based; design: Activity: scale not given: the % may be the effect or the level left; settings: for EC50: Homo sapiens, HepG2, 24 h
[5] = Antiproliferative activity against serum-stimulated rat HSC-T6 cells after 24 hrs by MTT assay; assay type: functional, cell-based; settings: HSC-T6, 24 h
HepG2 [6] = test: (§1) Cytotoxicity against human HepG2 cells after 24 hrs assessed as inhibition of cell viability by MTT assay; assay type: cell-based; settings: for IC50: Homo sapiens, HepG2, 24 h
HepG2 [7] = test: Hepatoprotective activity in human HepG2 cells assessed as protection against cell damage after 24 hrs by MTT assay; assay type: functional
[8] = Cytotoxicity against rat HSC-T6 cell after 24 hrs by MTT assay; assay type: cell-based; settings: for IC50: Rattus norvegicus, HSC-T6, 24 h
[9] = Inhibition of hyaluronidase activity at 71.68 mM
HepG2 [10] = test: Hepatoprotective activity in human HepG2 cells assessed as inhibition of CCl4-induced toxicity at 6.25% IC50 after 24 hrs by MTT assay; assay type: functional, cell-based
In short: (§2)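 HepG2 cells grown 10 days in EMEM with 10% FBS, then seeded 24 h at 30,000 cells/ml in 2% FBS. Test agent added together with CCl4 (4.5 x 10^-3 M) for 24 h. Silybin was tested at 1–200 uM. Cucurbitacins were tested at 0.5 and […] their IC50, then at 0.13 and 0.06. MTT read at 570 nm. % protection calculated against CCl4-only and media-only controls. Three experiments, ≥3 replicates each.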

HepG2 [11] = test: Hepatoprotective activity in human HepG2 cells assessed as inhibition of CCl4-induced toxicity at 12.5% IC50 after 24 hrs by MTT assay; assay type: functional, cell-based; in short: as §2
[12] = Antioxidant activity assessed as inhibition of free radical production at 0.58 mM within 6 mins by ABTS+ decolorization assay; assay type: functional
[13] = as §1; assay type: cell-based; settings: human, HepG2 cells; read-out: INH
HSC-T6 = test: Cytotoxicity against rat HSC-T6 cell up to 300 uM after 24 hrs by MTT assay; assay type: functional, cell-based
In short: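 HSC-T6 rat stellate cells grown 4-5 days in EMEM/10% FBS, then seeded 24 h at 100,000 cells/ml in 2% FBS. Medium replaced with compound in fresh 10% FBS medium, two-fold dilutions across seven wells, for 24 h. Viability by MTT (570 nm) relative to cell-free and untreated controls. Three experiments, ≥3 replicates each.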

HepG2 [14] = test: Hepatoprotective activity in human HepG2 cells assessed as inhibition of CCl4-induced toxicity at 100 uM after 24 hrs by MTT assay; assay type: functional, cell-based; in short: as §2
[15] = system: Radical scavenging activity; test: Antioxidant activity assessed as DPPH radical scavenging activity at 64 uM after 10 mins; assay type: functional

| SMILES | Ratio IC50/EC50 (HepG2 [1]) | IC50 (HeLa) | Ratio IC50/EC50 [2] | EC50 (HepG2 [4]) | EC50 [5] | IC50 (HepG2 [6]) | Activity (HepG2 [7]) | IC50 [8] | also measured |
| --- | --- | --- | --- | --- | --- | --- | --- | --- | --- |
| COC1=C[C@@H]2C(=CC[C@@H]3[C@@]2(C)C(=O)C[C@]2(C)[C@@H]([C@@](C)(O)C(=O)/C=C/C(C)(C)OC(C)=O)[C@H](OC(C)=O)C[C@@]32C)C(C)(C)C1=O | 5 | 3.2 µM | 13 | 5.2 µM | 0.91 µM | 26 µM | 40% | 11.5 µM | Ratio IC50 (HepG2 [3]): 8 |
| CCCCC1C(=O)N(c2ccccc2)N(c2ccccc2)C1=O |  |  |  |  |  |  |  |  | inhibition [9]: 50% |
| CCCOC1=C[C@@H]2C(=CC[C@@H]3[C@@]2(C)C(=O)C[C@]2(C)[C@@H]([C@@](C)(O)C(=O)/C=C/C(C)(C)OC(C)=O)[C@H](O)C[C@@]32C)C(C)(C)C1=O |  | 1.4 µM |  |  | 0.34 µM |  | 40% | 2.75 µM | inhibition (HepG2 [10]): inactive; inhibition (HepG2 [11]): inactive |
| CC(C)(O)/C=C/C(=O)[C@](C)(O)[C@H]1[C@H](O)C[C@@]2(C)[C@@H]3CC=C4[C@@H](C=C(O)C(=O)C4(C)C)[C@]3(C)C(=O)C[C@]12C [CUCURBITACIN I] | 5 |  | 150 | 3.16 µM | 0.02 µM | 15.8 µM | 40% | 3.6 µM | inhibition (INH) (HepG2 [4]): 74% |
| CC(=O)OC(C)(C)/C=C/C(=O)[C@](C)(O)[C@H]1[C@H](O)C[C@@]2(C)[C@@H]3CC=C4[C@@H](C=C(O[C@@H]5O[C@H](CO)[C@@H](O)[C@H](O)[C@H]5O)C(=O)C4(C)C)[C@]3(C)C(=O)C[C@]12C | 5 | 37 µM | 31 | 45.3 µM | 3.28 µM | 227 µM | 40% | 102 µM | Ratio IC50 (HepG2 [3]): 6 |
| CC(C)OC1=C[C@@H]2C(=CC[C@@H]3[C@@]2(C)C(=O)C[C@]2(C)[C@@H]([C@@](C)(O)C(=O)/C=C/C(C)(C)O)[C@H](O)C[C@@]32C)C(C)(C)C1=O |  |  | 10 |  | 0.25 µM | 7.33 µM | 40% | 2.53 µM | Activity (HepG2 [4]): <50% |
| COC1=C[C@@H]2C(=CC[C@@H]3[C@@]2(C)C(=O)C[C@]2(C)[C@@H]([C@@](C)(O)C(=O)/C=C/C(C)(C)OC(C)=O)[C@H](O)C[C@@]32C)C(C)(C)C1=O | 5 |  | 35 | 2.4 µM | 0.08 µM | 12 µM | 40% | 2.83 µM |  |
| CC(=O)OC(C)(C)/C=C/C(=O)[C@](C)(O)[C@H]1[C@H](O)C[C@@]2(C)[C@@H]3CC=C4[C@@H](C=C(O)C(=O)C4(C)C)[C@]3(C)C(=O)C[C@]12C [CUCURBITACIN E] |  | 0.1 µM |  | 3.2 µM | 0.04 µM | 15.2 µM | 40% |  | inhibition (INH) (HepG2 [4]): 74% |
| Cc1c(C)c2c(c(C)c1O)CCC(C)(C(=O)O)O2 (configuration not stated) |  |  |  |  |  |  |  |  | inhibition [12]: 50% |
| ClC(Cl)(Cl)Cl [CARBON TETRACHLORIDE] |  |  |  |  |  |  |  |  | cytotoxicity at 24 h [13]: 50% |
| COc1cc(C2Oc3cc([C@H]4Oc5cc(O)cc(O)c5C(=O)[C@@H]4O)ccc3OC2CO)ccc1O (some centres not stated) [SILIBININ] |  |  |  | 45 µM | 18.8 µM |  | 40% |  | Activity (HSC-T6): Not toxic; inhibition (HepG2 [14]): Active; Activity (HepG2 [6]; human, hepg2, 24 h): Non-toxic; Activity ([8]; rat, hsc-t6, 24 h): Non-toxic |
| CCCOC1=C[C@@H]2C(=CC[C@@H]3[C@@]2(C)C(=O)C[C@]2(C)[C@@H]([C@@](C)(O)C(=O)/C=C/C(C)(C)O)[C@H](O)C[C@@]32C)C(C)(C)C1=O |  |  | 8 |  | 0.33 µM | 5 µM | 40% | 2.47 µM | Activity (HepG2 [4]): <50% |
| CCOC1=C[C@@H]2C(=CC[C@@H]3[C@@]2(C)C(=O)C[C@]2(C)[C@@H]([C@@](C)(O)C(=O)/C=C/C(C)(C)O)[C@H](O)C[C@@]32C)C(C)(C)C1=O |  |  |  |  | 0.34 µM |  | 40% | 3.53 µM | Activity (HepG2 [4]): <50% |
| CC(C)(O)/C=C/C(=O)[C@](C)(O)[C@H]1[C@H](O)C[C@@]2(C)[C@@H]3CC=C4[C@@H](CC(=O)[C@@H](O)C4(C)C)[C@]3(C)C(=O)C[C@]12C | 6 |  | 137 | 13.8 µM | 0.06 µM | 80.3 µM | 40% | 8.7 µM | inhibition (INH) (HepG2 [4]): 74% |
| CC(C)(O)/C=C/C(=O)[C@](C)(O)[C@H]1[C@H](O)C[C@@]2(C)[C@@H]3CC=C4[C@@H](C[C@H](O)C(=O)C4(C)C)[C@]3(C)C(=O)C[C@]12C [CUCURBITACIN D] | 9 | 0.7 µM | 379 | 9 µM | 0.07 µM | 77.3 µM | 40% | 26 µM | Ratio IC50 (HepG2 [3]): 107; inhibition (INH) (HepG2 [4]): 74% |
| CC(=O)OC(C)(C)/C=C/C(=O)[C@](C)(O)[C@H]1[C@H](O)C[C@@]2(C)[C@@H]3CC=C4[C@H](C[C@H](O)C(=O)C4(C)C)[C@]3(C)C(=O)C[C@]12C [CUCURBITACIN B] | 3 | 0.8 µM | 205 | 10.5 µM | 0.02 µM | 27.7 µM | 40% | 4.42 µM | Ratio IC50 (HepG2 [3]): 37 |
| CCOC1=C[C@@H]2C(=CC[C@@H]3[C@@]2(C)C(=O)C[C@]2(C)[C@@H]([C@@](C)(O)C(=O)/C=C/C(C)(C)OC(C)=O)[C@H](O)C[C@@]32C)C(C)(C)C1=O |  | 1.1 µM | 13 |  | 0.27 µM | 5.1 µM | 40% | 3.5 µM | Ratio IC50 (HepG2 [3]): 5; Activity (HepG2 [4]): <50% |
| O=C1O[C@H]([C@@H](O)CO)C(O)=C1O |  |  |  |  |  |  |  |  | inhibition [15]: 50% |
| CC(=O)OC(C)(C)/C=C/C(=O)[C@](C)(O)[C@H]1[C@H](O)C[C@@]2(C)[C@@H]3CC=C4[C@@H](C=C(OC(C)C)C(=O)C4(C)C)[C@]3(C)C(=O)C[C@]12C |  |  | 8 |  | 0.32 µM | 4.27 µM | 40% | 2.5 µM |  |
| COC1=C[C@@H]2C(=CC[C@@H]3[C@@]2(C)C(=O)C[C@]2(C)[C@@H]([C@@](C)(O)C(=O)/C=C/C(C)(C)O)[C@H](O)C[C@@]32C)C(C)(C)C1=O | 3 |  | 60 | 5.25 µM | 0.11 µM | 15 µM | 40% | 6.37 µM | inhibition (INH) (HepG2 [4]): 74% |
| CC(C)(O)/C=C/C(=O)[C@](C)(O)[C@H]1[C@H](O)C[C@@]2(C)[C@@H]3CC=C4[C@@H](C=C(O[C@@H]5O[C@H](CO)[C@@H](O)[C@H](O)[C@H]5O)C(=O)C4(C)C)[C@]3(C)C(=O)C[C@]12C | 2 |  | 62 | 195 µM | 4.15 µM | 390 µM | 40% | 256 µM |  |
| COC1=C[C@@H]2C(=CC[C@@H]3[C@@]2(C)C(=O)C[C@]2(C)[C@@H]([C@@](C)(O)C(=O)CCC(C)(C)O)[C@H](O)C[C@@]32C)C(C)(C)C1=O |  |  |  | 5 µM | 0.18 µM |  | 40% | 6.7 µM | inhibition (INH) (HepG2 [4]): 74% |
